Results: ChEMBL document CHEMBL3864147, “Antioxidant and anti-inflammatory neolignans from the seeds of hawthorn” (Bioorg Med Chem Lett, 2016)
pIC50: −log10 of the molar value.

system: not listed separately; assay: Antiinflammatory activity in mouse RAW264.7 cells assessed as inhibition of LPS-induced nitric oxide production at 100 uM after 24 hrs by Griess assay relative to control; type: functional; details: RAW264.7, 24 h
In short: (§1)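 RAW264.7 cells (5 × 10^5/mL) pre-treated with samples at 100, 50, 10 or 1 µM, then LPS (100 ng/mL) for 24 h. Nitrite in medium measured by mixing with equal volume Griess reagent (1% sulfanilamide in 5% H3PO4, 0.1% N-naphthyl-ethylenediamine), 10 min at 37 °C, absorbance 540 nm; quantified against NaNO2 standard curve; minocycline as positive control.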

Row | SMILES | inhibition at 100 µM
1 | CN(C)c1ccc(O)c2c1C[C@H]1C[C@H]3[C@H](N(C)C)C(O)=C(C(N)=O)C(=O)[C@@]3(O)C(O)=C1C2=O [MINOCYCLINE] | 59.7%
2 | COc1cc([C@@H](O)[C@@H](CO)Oc2ccc([C@@H](OC)[C@H](O)CO)cc2OC)ccc1O | 8.2%
3 | COc1cc([C@H](O)[C@@H](CO)Oc2ccc([C@@H](O)[C@H](O)CO)cc2OC)ccc1O | 6.3%

system: not listed separately; assay: Antioxidant activity assessed as ferric ion reducing activity by measuring Fe2+ levels using fe3+-TPTZ at 750 ug/ml after 30 mins by FRAP assay; type: functional; details: not given
In short: (§2)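 FRAP reagent: 300 mM acetate buffer pH 3.6, 10 mM TPTZ in 40 mM HCl, 20 mM FeCl3. Sample (3000, 1500, 750, 375 µg/mL solutions) mixed with reagent, 30 min at 37 °C, absorbance 593 nm. Values expressed as µM Fe2+ from FeSO4 calibration curve (5–450 µM).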

Row | SMILES | Activity
4 | COc1cc([C@@H](O)[C@@H](CO)Oc2ccc([C@@H](OC)[C@H](O)CO)cc2OC)ccc1O | 54.1 µmol/L
5 | COc1cc([C@H](O)[C@@H](CO)Oc2ccc([C@@H](O)[C@H](O)CO)cc2OC)ccc1O | 16 µmol/L

system: not listed separately; assay: Antioxidant activity assessed as DPPH radical scavenging activity incubated in dark for 30 mins; type: functional; details: not given
In short: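 Samples (0.4 mM stock, 5–40 µL series) and DPPH (2 mM stock, 20 µL) in ethanol, made to 200 µL with ethanol; incubated 30 min in dark at 37 °C; absorbance at 517 nm. Ethanol replaced sample as blank.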

Row | SMILES | pIC50
6 | COc1cc([C@@H](O)[C@@H](CO)Oc2ccc([C@@H](OC)[C@H](O)CO)cc2OC)ccc1O | 3.94
7 | COc1cc([C@H](O)[C@@H](CO)Oc2ccc([C@@H](O)[C@H](O)CO)cc2OC)ccc1O | 4.08

system: not listed separately; assay: Antiinflammatory activity in mouse RAW264.7 cells assessed as inhibition of LPS-induced nitric oxide production after 24 hrs by Griess assay; type: functional, cell-based; details: RAW264.7, 24 h; in short: as §1

Row | SMILES | pIC50
8 | CN(C)c1ccc(O)c2c1C[C@H]1C[C@H]3[C@H](N(C)C)C(O)=C(C(N)=O)C(=O)[C@@]3(O)C(O)=C1C2=O [MINOCYCLINE] | 4.26
9 | COc1cc([C@@H](O)[C@@H](CO)Oc2ccc([C@@H](OC)[C@H](O)CO)cc2OC)ccc1O | < 4.00
10 | COc1cc([C@H](O)[C@@H](CO)Oc2ccc([C@@H](O)[C@H](O)CO)cc2OC)ccc1O | < 4.00

system: not listed separately; assay: Antiinflammatory activity in mouse RAW264.7 cells assessed as inhibition of LPS-induced TNFalpha production at 100 uM after 24 hrs by ELISA relative to control; type: functional; details: RAW264.7, 24 h
In short: (§3)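 RAW264.7 cells plated at 5 × 10^5/mL, pre-treated with samples at 100, 50, 10 or 1 µM, then stimulated with LPS (100 ng/mL) for 24 h. TNF-α in the medium measured by ELISA kit per manufacturer's instructions and quantified from a standard curve; silybin as positive control.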

Row | SMILES | inhibition at 100 µM
11 | COc1cc([C@@H](O)[C@@H](CO)Oc2ccc([C@@H](OC)[C@H](O)CO)cc2OC)ccc1O | 69.3%
12 | COc1cc([C@H](O)[C@@H](CO)Oc2ccc([C@@H](O)[C@H](O)CO)cc2OC)ccc1O | 55.6%

species on record: Mus musculus; assay: Cytotoxicity against mouse RAW264.7 cells assessed as effect on cell viability at 100 uM preincubated for 1 hr followed by LPS stimulation measured after 24 hrs by MTT assay; type: toxicity, cell-based; details: raw264.7, 24 h
In short: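 RAW264.7 cells in DMEM with 10% FBS and penicillin/streptomycin at 37 °C, 5% CO2, seeded 5 × 10^5 cells/well; treated with samples (100 µM) 1 h, then LPS (100 ng/mL) 24 h. MTT (0.25 mg/mL) added for 4 h; formazan read at 540 nm; untreated cells as control.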

Row | SMILES | Activity
13 | COc1cc([C@@H](O)[C@@H](CO)Oc2ccc([C@@H](OC)[C@H](O)CO)cc2OC)ccc1O | Non-Toxic
14 | COc1cc([C@H](O)[C@@H](CO)Oc2ccc([C@@H](O)[C@H](O)CO)cc2OC)ccc1O | Non-Toxic

system: not listed separately; assay: Antioxidant activity assessed as ferric ion reducing activity by measuring Fe2+ levels using fe3+-TPTZ at 375 ug/ml after 30 mins by FRAP assay; type: functional; details: not given; in short: as §2

Row | SMILES | Activity
15 | COc1cc([C@@H](O)[C@@H](CO)Oc2ccc([C@@H](OC)[C@H](O)CO)cc2OC)ccc1O | 32.5 µmol/L
16 | COc1cc([C@H](O)[C@@H](CO)Oc2ccc([C@@H](O)[C@H](O)CO)cc2OC)ccc1O | 9.4 µmol/L

system: not listed separately; assay: Antiinflammatory activity in mouse RAW264.7 cells assessed as inhibition of LPS-induced TNFalpha production at 10 uM after 24 hrs by ELISA relative to control; type: functional; details: RAW264.7, 24 h; in short: as §3

Row | SMILES | inhibition at 10 µM
17 | COc1cc([C@@H](O)[C@@H](CO)Oc2ccc([C@@H](OC)[C@H](O)CO)cc2OC)ccc1O | 24.5%
18 | COc1cc([C@H](O)[C@@H](CO)Oc2ccc([C@@H](O)[C@H](O)CO)cc2OC)ccc1O | 26.2%

system: not listed separately; assay: Antiinflammatory activity in mouse RAW264.7 cells assessed as inhibition of LPS-induced nitric oxide production at 50 uM after 24 hrs by Griess assay relative to control; type: functional; details: RAW264.7, 24 h; in short: as §1

Row | SMILES | inhibition at 50 µM
19 | CN(C)c1ccc(O)c2c1C[C@H]1C[C@H]3[C@H](N(C)C)C(O)=C(C(N)=O)C(=O)[C@@]3(O)C(O)=C1C2=O [MINOCYCLINE] | 51.8%
20 | COc1cc([C@@H](O)[C@@H](CO)Oc2ccc([C@@H](OC)[C@H](O)CO)cc2OC)ccc1O | 3.8%
21 | COc1cc([C@H](O)[C@@H](CO)Oc2ccc([C@@H](O)[C@H](O)CO)cc2OC)ccc1O | 3.1%

system: not listed separately; assay: Antioxidant activity assessed as ferric ion reducing activity by measuring Fe2+ levels using fe3+-TPTZ at 3000 ug/ml after 30 mins by FRAP assay; type: functional; details: not given; in short: as §2

Row | SMILES | Activity
22 | COc1cc([C@@H](O)[C@@H](CO)Oc2ccc([C@@H](OC)[C@H](O)CO)cc2OC)ccc1O | 102 µmol/L
23 | COc1cc([C@H](O)[C@@H](CO)Oc2ccc([C@@H](O)[C@H](O)CO)cc2OC)ccc1O | 55.8 µmol/L

system: not listed separately; assay: Antiinflammatory activity in mouse RAW264.7 cells assessed as inhibition of LPS-induced TNFalpha production at 50 uM after 24 hrs by ELISA relative to control; type: functional; details: RAW264.7, 24 h; in short: as §3

Row | SMILES | inhibition at 50 µM
24 | COc1cc([C@@H](O)[C@@H](CO)Oc2ccc([C@@H](OC)[C@H](O)CO)cc2OC)ccc1O | 42.4%
25 | COc1cc([C@H](O)[C@@H](CO)Oc2ccc([C@@H](O)[C@H](O)CO)cc2OC)ccc1O | 32.3%

system: not listed separately; assay: Antiinflammatory activity in mouse RAW264.7 cells assessed as inhibition of LPS-induced TNFalpha production after 24 hrs by ELISA; type: functional, cell-based; details: RAW264.7, 24 h; in short: as §3

Row | SMILES | pIC50
26 | COc1cc([C@@H](O)[C@@H](CO)Oc2ccc([C@@H](OC)[C@H](O)CO)cc2OC)ccc1O | 4.32
27 | COc1cc([C@H](O)[C@@H](CO)Oc2ccc([C@@H](O)[C@H](O)CO)cc2OC)ccc1O | 4.07

system: not listed separately; assay: Antiinflammatory activity in mouse RAW264.7 cells assessed as inhibition of LPS-induced nitric oxide production at 10 uM after 24 hrs by Griess assay relative to control; type: functional; details: RAW264.7, 24 h; in short: as §1

Row | SMILES | inhibition at 10 µM
28 | CN(C)c1ccc(O)c2c1C[C@H]1C[C@H]3[C@H](N(C)C)C(O)=C(C(N)=O)C(=O)[C@@]3(O)C(O)=C1C2=O [MINOCYCLINE] | 22.7%
29 | COc1cc([C@@H](O)[C@@H](CO)Oc2ccc([C@@H](OC)[C@H](O)CO)cc2OC)ccc1O | -2.2%
30 | COc1cc([C@H](O)[C@@H](CO)Oc2ccc([C@@H](O)[C@H](O)CO)cc2OC)ccc1O | 1.1%

system: not listed separately; assay: Antioxidant activity assessed as ABTS radical scavenging activity after 30 mins; type: functional; details: not given
In short: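 ABTS radical generated by 7 mM ABTS plus 2.4 mM potassium persulfate, 12 h dark at room temperature, diluted in ethanol to OD 0.700 at 734 nm. Samples at several concentrations mixed with ABTS+ solution, 30 min at 37 °C, read at 734 nm; ethanol blank; percent scavenging calculated relative to blank.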

Row | SMILES | pIC50
31 | COc1cc([C@@H](O)[C@@H](CO)Oc2ccc([C@@H](OC)[C@H](O)CO)cc2OC)ccc1O | 4.89
32 | COc1cc([C@H](O)[C@@H](CO)Oc2ccc([C@@H](O)[C@H](O)CO)cc2OC)ccc1O | 5.02

system: not listed separately; assay: Antiinflammatory activity in mouse RAW264.7 cells assessed as inhibition of LPS-induced TNFalpha production at 1 uM after 24 hrs by ELISA relative to control; type: functional; details: RAW264.7, 24 h; in short: as §3

Row | SMILES | inhibition at 1 µM
33 | COc1cc([C@@H](O)[C@@H](CO)Oc2ccc([C@@H](OC)[C@H](O)CO)cc2OC)ccc1O | 4.5%
34 | COc1cc([C@H](O)[C@@H](CO)Oc2ccc([C@@H](O)[C@H](O)CO)cc2OC)ccc1O | 3.9%

system: not listed separately; assay: Antioxidant activity assessed as ferric ion reducing activity by measuring Fe2+ levels using fe3+-TPTZ at 1500 ug/ml after 30 mins by FRAP assay; type: functional; details: not given; in short: as §2

Row | SMILES | Activity
35 | COc1cc([C@@H](O)[C@@H](CO)Oc2ccc([C@@H](OC)[C@H](O)CO)cc2OC)ccc1O | 78.3 µmol/L
36 | COc1cc([C@H](O)[C@@H](CO)Oc2ccc([C@@H](O)[C@H](O)CO)cc2OC)ccc1O | 29.4 µmol/L

system: not listed separately; assay: Antiinflammatory activity in mouse RAW264.7 cells assessed as inhibition of LPS-induced nitric oxide production at 1 uM after 24 hrs by Griess assay relative to control; type: functional; details: RAW264.7, 24 h; in short: as §1

Row | SMILES | inhibition at 1 µM
37 | CN(C)c1ccc(O)c2c1C[C@H]1C[C@H]3[C@H](N(C)C)C(O)=C(C(N)=O)C(=O)[C@@]3(O)C(O)=C1C2=O [MINOCYCLINE] | 15.6%
38 | COc1cc([C@@H](O)[C@@H](CO)Oc2ccc([C@@H](OC)[C@H](O)CO)cc2OC)ccc1O | 0.3%
39 | COc1cc([C@H](O)[C@@H](CO)Oc2ccc([C@@H](O)[C@H](O)CO)cc2OC)ccc1O | -3.6%
